Test results: ChEMBL document CHEMBL3853298, “Total synthesis and in vitro bioevaluation of clavaminols A, C, H & deacetyl clavaminol H as potential chemotherapeutic and antibiofilm agents” (Eur J Med Chem, 2016)
In brackets after ≈: the same amount, converted by molar mass. Values belong to the compound of their own block, whether it stands above or below them.

Key:
Candida albicans [1] = test: Antifungal activity against Candida albicans MTCC 227 after 24 hrs by well diffusion method; type: functional; details: MTCC 227, 24 h
Procedure, shortened: (§1)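 Candida/Issatchenkia lawns (0.1 mL suspension) on Mueller-Hinton agar; 6.0 mm bored wells receive compound across a 250 to 0.48 per-well dose range, methanol as negative control. Plates kept 24 h at 30 °C. MIC is the lowest concentration producing a visible inhibition zone. Duplicate runs, mean values.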

Candida albicans [2] = test: Antifungal activity against Candida albicans MTCC 183 after 24 hrs by well diffusion method; type: functional; details: MTCC 183, 24 h; procedure, shortened: as §1
Candida albicans [3] = test: Antifungal activity against Candida albicans MTCC 854 after 24 hrs by well diffusion method; type: functional; details: MTCC 854, 24 h; procedure, shortened: as §1
Candida albicans [4] = test: Antifungal activity against Candida albicans MTCC 1637 after 24 hrs by well diffusion method; type: functional; details: MTCC 1637, 24 h; procedure, shortened: as §1
Candida albicans [5] = test: Antifungal activity against Candida albicans MTCC 3017 after 24 hrs by well diffusion method; type: functional; details: MTCC 3017, 24 h; procedure, shortened: as §1
Candida albicans [6] = test: Antifungal activity against Candida albicans MTCC 3018 after 24 hrs by well diffusion method; type: functional; details: MTCC 3018, 24 h; procedure, shortened: as §1
Candida albicans [7] = test: Antifungal activity against Candida albicans MTCC 3958 after 24 hrs by well diffusion method; type: functional; details: MTCC 3958, 24 h; procedure, shortened: as §1
Candida albicans [8] = test: Antifungal activity against Candida albicans MTCC 4748 after 24 hrs by well diffusion method; type: functional; details: MTCC 4748, 24 h; procedure, shortened: as §1
Candida albicans [9] = test: Antifungal activity against Candida albicans MTCC 7315 after 24 hrs by well diffusion method; type: functional; details: MTCC 7315, 24 h; procedure, shortened: as §1
[10] = Antifungal activity against Candida parapsilosis MTCC 1744 after 24 hrs by well diffusion method; type: functional; procedure, shortened: as §1
[Candida] aaseri [11] = Antifungal activity against Candida aaseri MTCC 1962 after 24 hrs by well diffusion method; type: functional; details: Yamadazyma aaseri, MTCC 1962, 24 h; procedure, shortened: as §1
[12] = Antifungal activity against Candida glabrata MTCC 3019 after 24 hrs by well diffusion method; type: functional; details: Nakaseomyces glabratus; procedure, shortened: as §1
[13] = Antifungal activity against Candida krusei MTCC 3020 after 24 hrs by well diffusion method; type: functional; details: Pichia kudriavzevii; procedure, shortened: as §1
Pichia sporocuriosa [14] = test: Antifungal activity against Issatchenkia hanoiensis MTCC 4755 after 24 hrs by well diffusion method; type: functional; details: MTCC 4755, 24 h; procedure, shortened: as §1
Candida albicans [15] = test: Fungicidal activity against Candida albicans MTCC 183 after 24 hrs; type: functional; details: MTCC 183, 24 h
Procedure, shortened: (§2)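 Candida grown overnight in Mueller Hinton broth. Compound serially diluted in the same broth from 150 to 0 and inoculated to a final 1.5 × 10^8 CFU/mL (0.5 McFarland), then 24 h at 37 °C. Tube contents plated onto Mueller Hinton agar for 24 h at 37 °C. MFC is the lowest concentration killing the yeast. Duplicates.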

Candida albicans [16] = test: Fungicidal activity against Candida albicans MTCC 227 after 24 hrs; type: functional; details: MTCC 227, 24 h; procedure, shortened: as §2
Candida albicans [17] = test: Fungicidal activity against Candida albicans MTCC 854 after 24 hrs; type: functional; details: MTCC 854, 24 h; procedure, shortened: as §2
Candida albicans [18] = test: Fungicidal activity against Candida albicans MTCC 1637 after 24 hrs; type: functional; details: MTCC 1637, 24 h; procedure, shortened: as §2
Candida albicans [19] = test: Fungicidal activity against Candida albicans MTCC 3017 after 24 hrs; type: functional; details: MTCC 3017, 24 h; procedure, shortened: as §2
Candida albicans [20] = test: Fungicidal activity against Candida albicans MTCC 3018 after 24 hrs; type: functional; details: MTCC 3018, 24 h; procedure, shortened: as §2
Candida albicans [21] = test: Fungicidal activity against Candida albicans MTCC 3958 after 24 hrs; type: functional; details: MTCC 3958, 24 h; procedure, shortened: as §2
Candida albicans [22] = test: Fungicidal activity against Candida albicans MTCC 4748 after 24 hrs; type: functional; details: MTCC 4748, 24 h; procedure, shortened: as §2
Candida albicans [23] = test: Fungicidal activity against Candida albicans MTCC 7315 after 24 hrs; type: functional; details: MTCC 7315, 24 h; procedure, shortened: as §2
Candida parapsilosis = test: Fungicidal activity against Candida parapsilosis MTCC 1744 after 24 hrs; type: functional; details: Lodderomyces parapsilosis, MTCC 1744, 24 h
Procedure, shortened: (§3)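 Broth dilution in Mueller Hinton broth with serial compound concentrations from […]. Overnight Candida cultures added to a final 1.5 × 10^8 CFU/mL (0.5 McFarland). Incubated 24 h at 37 °C, then 10 µL of each tube plated on Mueller Hinton agar for 24 h at 37 °C. MFC taken as the lowest concentration that kills the strain. Run in duplicate.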

[Candida] aaseri [24] = Fungicidal activity against Candida aaseri MTCC 1962 after 24 hrs; type: functional; details: Yamadazyma aaseri, MTCC 1962, 24 h; procedure, shortened: as §2
Nakaseomyces glabratus = test: Fungicidal activity against Candida glabrata MTCC 3019 after 24 hrs; type: functional; details: MTCC 3019, 24 h; procedure, shortened: as §2
Pichia kudriavzevii = test: Fungicidal activity against Candida krusei MTCC 3020 after 24 hrs; type: functional; details: MTCC 3020, 24 h; procedure, shortened: as §3
Pichia sporocuriosa [25] = test: Fungicidal activity against Issatchenkia hanoiensis MTCC 4755 after 24 hrs; type: functional; details: MTCC 4755, 24 h; procedure, shortened: as §3
[26] = Cytotoxicity against human SKOV3 cells assessed as cell growth inhibition by MTT assay; type: functional, cell-based; details: SK-OV-3
[27] = Cytotoxicity against human DU145 cells assessed as cell growth inhibition by MTT assay; type: functional, cell-based; details: DU-145
[28] = Cytotoxicity against human HeLa cells assessed as cell growth inhibition by MTT assay; type: functional, cell-based
[29] = Cytotoxicity against human MCF7 cells assessed as cell growth inhibition by MTT assay; type: functional, cell-based

MIC (Candida albicans [1]): 7.8 µg/mL (≈ 18.7 µM)
MIC (Candida albicans [2]): 7.8 µg/mL (≈ 18.7 µM)
MIC (Candida albicans [3]): 7.8 µg/mL (≈ 18.7 µM)
MIC (Candida albicans [4]): 7.8 µg/mL (≈ 18.7 µM)
MIC (Candida albicans [5]): 7.8 µg/mL (≈ 18.7 µM)
MIC (Candida albicans [6]): 7.8 µg/mL (≈ 18.7 µM)
MIC (Candida albicans [7]): 7.8 µg/mL (≈ 18.7 µM)
MIC (Candida albicans [8]): 7.8 µg/mL (≈ 18.7 µM)
MIC (Candida albicans [9]): 7.8 µg/mL (≈ 18.7 µM)
MIC [10]: 7.8 µg/mL (≈ 18.7 µM)
MIC ([Candida] aaseri [11]): 7.8 µg/mL (≈ 18.7 µM)
MIC [12]: 7.8 µg/mL (≈ 18.7 µM)
MIC [13]: 7.8 µg/mL (≈ 18.7 µM)
MIC (Pichia sporocuriosa [14]): 7.8 µg/mL (≈ 18.7 µM)
Structure (SMILES): Clc1ccc(COC(Cn2ccnc2)c2ccc(Cl)cc2Cl)c(Cl)c1 (configuration not stated) [MICONAZOLE]
MFC (Candida albicans [15]): 7.8 µg/mL (≈ 18.7 µM)
MFC (Candida albicans [16]): 15.6 µg/mL (≈ 37.5 µM)
MFC (Candida albicans [17]): 15.6 µg/mL (≈ 37.5 µM)
MFC (Candida albicans [18]): 15.6 µg/mL (≈ 37.5 µM)
MFC (Candida albicans [19]): 7.8 µg/mL (≈ 18.7 µM)
MFC (Candida albicans [20]): 7.8 µg/mL (≈ 18.7 µM)
MFC (Candida albicans [21]): 15.6 µg/mL (≈ 37.5 µM)
MFC (Candida albicans [22]): 7.8 µg/mL (≈ 18.7 µM)
MFC (Candida albicans [23]): 7.8 µg/mL (≈ 18.7 µM)
MFC (Candida parapsilosis): 7.8 µg/mL (≈ 18.7 µM)
MFC ([Candida] aaseri [24]): 7.8 µg/mL (≈ 18.7 µM)
MFC (Nakaseomyces glabratus): 15.6 µg/mL (≈ 37.5 µM)
MFC (Pichia kudriavzevii): 7.8 µg/mL (≈ 18.7 µM)
MFC (Pichia sporocuriosa [25]): 7.8 µg/mL (≈ 18.7 µM)

Structure (SMILES): CCCCCCCCC[C@H](O)[C@@H](C)NC(C)=O [CLAVAMINOL C]
IC50 [26]: 14.1 µM
IC50 [27]: 18.3 µM
IC50 [28]: 18.5 µM
IC50 [29]: 16.3 µM
